Measured values: the EternaBench riboswitch data

Test system: MS2 coat protein
Experiment: apparent Kd, MS2 coat protein; higher = weaker binding; RNA-MaP array; FMN 200 µM where present
Outline: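 SNAP-549-labelled MS2 coat protein, doubled from 0.7 or 1.5 nM to 3 µM, was titrated over designs transcribed by stalled E. coli RNA polymerase on Illumina sequencing-chip clusters. Titrations were run without and then with constant ligand in 100 mM Tris-HCl pH 7.5, 80 mM KCl, 4 mM MgCl2, BSA, DTT, yeast tRNA and Tween-20. The apparent Kd is the median of filtered per-cluster fits to green signal normalised to red-channel RNA signal and control-cluster median Fmax.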

[1] = designed as: ON switch for flavin mononucleotide, no ligand
[2] = ligand present: flavin mononucleotide, designed as: ON switch for flavin mononucleotide
[3] = designed as: OFF switch for flavin mononucleotide, no ligand
[4] = ligand present: flavin mononucleotide, designed as: OFF switch for flavin mononucleotide

Sequence	apparent Kd [1] [nM]	apparent Kd [2] [nM]	apparent Kd [3] [nM]	apparent Kd [4] [nM]
GGACGUCACAUCUACAUGAGGAUCACCCAUGUCUCUUGAUAUGAGGAUAUGUAUACGAAUCGUAUACAGAAGGCAUGGACGUCC	26.9	28.8		
GGACGUCACAUGAACAUGAGGAUCACCCAUGUAAAUUCUCAUGAGGAUAUGGAACCUAAUUGGUUCCAGAAGGCGUGGACGUCC	849	489		
GGACGUCACAUUUACAUGAGGAUCACCCAUGUCUCUUGACAUGAGGAUAUGUAUACUAAUUGUAUACAGAAGGCAUGGACGUCC	1010	168		
GGACGUCAGAUUAACAUGAGGAUCACCCAUGUCUUUUGACAUGAGGAUAUGGAUCCUAAUUGGAUCCAGAAGGCAUGGACGUCC	1120	94.9		
GGAGAUACAUGAGGAUCACCCAUGUAGGAUAUCGGGCAUAUAUAUGGCGAAAGCCAUAUAUAUGCCGAGAAGGGCGUACACACC			8.12	7.62
GGAGCACACAUUAACAUGAGGAUCACCCAUGUCAAAAGACAUGAGGAUAUGGAUCCGAAAAGGAUCCAGAAGGCAUGGCGCUCC	103	9.9		
GGAGCACAUAUUAACAUGAGGAUCACCCAUGUCAAAAGACAUGAGGAUAUGGAUCCGAAAAGGAUCCAGAAGGCAUGGUGCUCC	268	14.3		
GGAGCACGCACAGGAUAUCCGGCGGCGCUCGUCGGAGAAGGGUGACAUGAGGAUCACCCAUGUACGUGCAACCCAGUUUGAGAG	122	44.8		
GGAGCACGCACAGGAUAUCCGGCGGCGCUCGUCGGAGAAGGGUGACAUGAGGAUCACCCAUGUACGUGCAACUCGGUUUGAGAG	105	49.2		
GGAGCAUACAUUAACAUGAGGAUCACCCAUGUCAAAAGACAUGAGGAUAUGGAUCCGAAAAGGAUCCAGAAGGCAUGGUGCUCC	173	11.5		
GGAGCUCACAUGAACAUGAGGAUCACCCAUGUAACUAGACAUGAGGAUAUGGAUCCUAAUUGGAUCCAGAAGGCAUGGAGCUCC	161	27.9		
GGAGCUCCUGACAUGAGGAUCACCCAUGUUCACUUAUUAACUCAGGAUAUCGUCUCGAAACGAGACGAGAAGGGAGAUGCUCCU	8.36	6.76		
GGAUAGGACAAAGGAUAUACGUGCUAGAGAUACUAGCAAAAUUUCCUCACAUGAGGAUCACCCAUGUAGAAGGCUGUCCUAUCG			6.93	14.7
GGAUAGGACAGAGGAUAUAAGUGCUAGAGAUACUAGCAAAAUUUCCUCACAUGAGGAUCACCCAUGUAGAAGGCUGUCCUAUCG			5.71	11.3
GGAUAGGACAGAGGAUAUACAUGCUAGAGAUACUAGCAAAAUUUCCUCACAUGAGGAUCACCCAUGUAGAAGGCUGUCCUAUCG			28.5	673
GGAUAGGACAGAGGAUAUACGUGCUAGAGAUACCAGCAAAAUUUCCUCACAUGAGGAUCACCCAUGUAGAAGGCUGUCCUAUCG			31.9	558
GGAUAGGACAGAGGAUAUACGUGCUAGAGAUACUAGCAAAAUGUCCUCACAUGAGGAUCACCCAUGUAGAAGGCUGUCCUAUCG			7.96	156
GGAUAGGACAGAGGAUAUACGUGCUAGAGAUACUAGCAAAAUUUCCUCACAUGAGGAUCACCCAUGUAGAAGGCUGUCCUAUCG			46	954
GGAUAGGACAGAGGAUAUACGUGCUAGAGAUACUAGCAAAAUUUGCUCACAUGAGGAUCACCCAUGUAGAAGGCUGUCCUAUCG			5.31	19.7
GGAUAGGACAGAGGAUAUACGUGCUAGAGAUACUAGCUACAAAUCCUUACAUGAGGAUCACCCAUGUAGAAGGCUGUCCUAUCG			19.3	38.3
GGAUAGGACGGAGGAUAUACGUGCUAGAGAUACUAGCAAAAUUUCCUCACAUGAGGAUCACCCAUGUAGAAGGCUGUCCUAUCG			12.2	222

Sequence	apparent Kd [1] [nM]	apparent Kd [2] [nM]	apparent Kd [3] [nM]	apparent Kd [4] [nM]
GGAUAGUGUCGUUAUCCGUAGCGAACAUGAGGAUCACCCAUGUAGGAUAUGUUAUUAAACUAAUAACAGAAGGGCGUGAGUCUC			429	480
GGAUCGAAAGUGAGGAUAUGCUGGUCCUUGGAUCAGCAGAAGGCACAUGAGGAUCACCCAUGUGGUAACGGUCC			33.8	172
GGAUCGAAUGUGAGGAUAUACCUAUGGAUACAUAGGUAGAAGGCACAUGAGGAUCACCCAUGUUCCUACGGUCC			81.7	680
GGAUCGAGUGUGAGGAUAUGCUGGUCCUUGGAUCAGCAGAAGGCACAUGAGGAUCACCCAUGUCCAAACGGUCC			266	388
GGAUCGAGUGUGAGGAUAUGCUGGUCCUUGGAUCAGCAGAAGGCACAUGAGGAUCACCCAUGUGAUAUCGAUCC			56.1	541
GGAUGACAAAGUCAUCCAAAUCGAACAUGAGGAUCACCCAUGUAGGAUAUGCUUCUCAAAGAGAAGCAGAAGGACAUGUGCUUU			37.8	228
GGAUGACAAAGUCAUCCUAUUCGAACAUGAGGAUCACCCAUGUAGGAUAUGCUACUCAAAGAGUAGCAGAAGGACAUGUGCCUU			32.6	178
GGCAGUCCGACACAGGAUAUGGGUAACGAAACAUGAGGAUCACCCAUGUGGAAACAUCGGGUUGCCUAGAAGGGUGGAAAGAUUG	117	32.1		
GGCCCGCGCGUGAGGAUAUGCUGAUCCCAGGAUUAGCAGAAGGCACAUGAGGAUCACCCAUGUCCAACUUGUCU			32.6	57
GGCGAGUGAGGAUAUCUGAUGUCUAACUUCGGUUAGACAUCAGAGAAGGCACAUGAGGAUCACCCAUGUCCGCC			19.3	17.1
GGCGGCGCGGGCCACCGCAAAACCAGAAGGACAUGAGGAUCACCCAUGUAACAAAACAGGGCGGUGUAGGAUAUGGCAGACCCG			14.2	25
GGCUCCGCUCGAGGAUAUAGCUGCAUGUAGUGUCCUGAGGCACAUGAGGAUCACCCAUGUGUAGGCUAGAAGGCGACGGACGCU			76.1	138
GGCUGGUGACAGCAUCCAUCAAAACAUGAGGAUCACCCAUGUAGAAGGCUGUACGGUUACCGUACAGAGGAUAUACAAUGAUGA			14.5	24.2
GGGAGACAUGAGGAUCACCCAUGUGAAAACGUGUGAGGAUAUGAAUGGAAACCAUACUGUUCAGAAGGCACUUGUC	89.7	36.6		
GGGCAAAAGUAGAAGGGAUAUACGAAAAGUAUAUCAGGAUAUACAUGAGGAUCACCCAUGUUCUAAAAGUGAUAAUCCUCCCUA			70	346
GGGCUCCCGCAGAAGGUGACAAAGUGUUCAUGUCAAGGAUAUGUGGUUCACAUGAGGAUCACCCAUGUAGGGCCCGUUAGGAAC	97.3	23.9		
GGGCUCGGAGGAUAUACAUGAGGAUCACCCAUGUAGGGCUCGGGUAUUUCUGGGUCUUGUAGAAGGCUGGGUCU			21.3	30
GGGCUGGGAGGAUAUUCAUUGGGAAACAUGAGGAUCACCCAUGUGAUAUAAGGGAAAUCCGGAGAAGGCUCGGUUC			18.1	18.8
GGGCUGGUAACAGGAUAUCGUGCCUGGCCGGAUUACAUGAGGAUCACCCAUGUCGUUGGAACCAACGAGAAGGGUUGCCUCCCG	199	28.7		
GGGCUGUCAGGAUAUACAUGAGGAUCACCCAUGUCGAGCUGUGAUAGGGCAAGAGUAGGUAGAAGGGACGAGAG			34.7	36.1
